Assay results reported in ChEMBL document CHEMBL1629534, “Acetic acid derivatives of 3,4-dihydro-2H-1,2,4-benzothiadiazine 1,1-dioxide as a novel class of potent aldose reductase inhibitors” (J Med Chem, 2010).

Experiments:
[1] = tested on: Rattus norvegicus; test: Inhibition of ALR2 in 5-day STZ-induced diabetic Wistar rat model assessed as blood glucose levels at 100 mg/kg/day, po for 5 days (reference value: 22.2 +/- 2.62 mmol/L); type: functional
[2] = tested on: Rattus norvegicus; test: Inhibition of ALR2 in 5-day STZ-induced diabetic Wistar rat model assessed as normalization of elevated sorbitol levels in sciatic nerves at 100 mg/kg/day, po for 5 days; type: functional, Sciatic nerve; design: scale not given: the % may be the effect or the level left
How it was run: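 STZ-diabetic male Wistar rats (ip 55 mg/kg) got compound po in 0.5% CMC-Na for 5 days. Sciatic nerve taken 6 h after last dose, boiled, homogenized in 6% perchloric acid and neutralized. Sorbitol read enzymatically with sorbitol dehydrogenase/NAD+ at pH 9.4, 60 min 37 °C, fluorescence ex 365/em 430 nm. Inhibition = (S-T)/(S-N)×100 against diabetic and nondiabetic controls.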

[3] = biological target: Aldo-keto reductase family 1 member B1 (Rattus norvegicus, UniProt P07943); test: Inhibition of Wistar rat lenses ALR2 by spectrophotometry; type: tissue-based, Lens of camera-type eye
How it was run: (§1)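 ALR2 enzyme extract in 0.1 M sodium phosphate pH 6.2 with NADPH (0.25 mL of 0.10 mM) and compound diluted from DMSO, preincubated 10 min at 32 °C. Started with D,L-glyceraldehyde (0.25 mL of 10 mM, 1 mL total). Fall in A340 followed for 4 min, corrected for substrate-free rate. Screened at 10^-4 M. IC50 from at least four concentrations giving 20-80% inhibition, in triplicate, with 95% CL.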

[4] = biological target: Aldo-keto reductase family 1 member A1 (Rattus norvegicus, UniProt P51635); test: Inhibition of Wistar rat kidney ALR1 by spectrophotometry
How it was run: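 ALR1 enzyme extract in 0.1 M sodium phosphate pH 7.2 with NADPH (0.25 mL of 0.12 mM) and compound diluted from DMSO, preincubated 10 min at 37 °C. Started with sodium D-glucuronate (0.25 mL of 20 mM, 1 mL total). Fall in A340 followed for 4 min, corrected for substrate-free rate. Screened at 10^-4 M. IC50 from at least four concentrations, 10^-4 to 10^-8 M, in triplicate.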

[5] = tested on: Aldehyde reductase, AKR1A1 (Rattus norvegicus); test: Inhibition of Wistar rat kidney ALR1 at 0.1 mM by spectrophotometry
[6] = biological target: Aldo-keto reductase family 1 member B1 (Rattus norvegicus) (UniProt P07943); test: Inhibition of Wistar rat lenses ALR2 at 0.1 mM by spectrophotometry; type: tissue-based; conditions: Lens of camera-type eye; how it was run: as §1

Chain of Aldo-keto reductase family 1 member A1 (P51635 whole entry, looked up): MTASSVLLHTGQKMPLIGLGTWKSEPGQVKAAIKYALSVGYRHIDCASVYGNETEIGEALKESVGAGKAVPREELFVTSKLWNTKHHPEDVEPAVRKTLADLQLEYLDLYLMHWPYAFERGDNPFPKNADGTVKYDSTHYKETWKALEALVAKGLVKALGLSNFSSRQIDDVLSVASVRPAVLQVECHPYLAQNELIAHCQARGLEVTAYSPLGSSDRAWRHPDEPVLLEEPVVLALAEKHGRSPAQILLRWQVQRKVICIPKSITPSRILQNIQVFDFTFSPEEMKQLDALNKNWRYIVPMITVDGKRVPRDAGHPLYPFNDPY

SMILES | IC50 [3] | IC50 [4] | inhibition [5] | inhibition [6] | Activity [1] | Activity [2]
O=C(O)CN1CN(Cc2cccc([N+](=O)[O-])c2)S(=O)(=O)c2ccccc21 | 219 nM | 55800 nM | – | – | – | –
O=C(O)CN1CN(Cc2ccc(C(F)(F)F)cc2)S(=O)(=O)c2cc(Br)ccc21 | 674 nM | 110000 nM | – | – | – | –
O=C(O)CN1CN(Cc2ccccc2)S(=O)(=O)c2ccccc21 | 101000 nM | – | – | – | – | –
O=C(O)CN1CN(Cc2ccc(C(F)(F)F)cc2)S(=O)(=O)c2ccccc21 | 975 nM | – | 42% | – | – | –
O=C(O)CN1CN(Cc2ccc(Br)cc2F)S(=O)(=O)c2ccccc21 | 125 nM | 70300 nM | – | – | – | –
O=C(O)CN1CN(Cc2cccc([N+](=O)[O-])c2)c2ccccc2S1(=O)=O | 74500 nM | – | – | – | – | –
O=C(O)CN1CN(Cc2cc(F)c(F)cc2F)c2ccccc2S1(=O)=O | 14000 nM | – | – | – | – | –
O=C(O)CN1CN(Cc2ccc(C(F)(F)F)cc2)S(=O)(=O)c2cc(Cl)ccc21 | 595 nM | – | 45% | – | – | –
O=C(O)CN1CN(Cc2ccc(Br)cc2F)c2ccccc2S1(=O)=O | 58400 nM | – | – | – | – | –
O=C(O)CN1CN(Cc2ccc(C(F)(F)F)cc2)S(=O)(=O)c2cc(F)ccc21 | 931 nM | – | 40% | – | – | –
O=C(O)CN1CN(Cc2ccc(C(F)(F)F)cc2)c2ccccc2S1(=O)=O | – | – | – | 41.3% | – | –

Further compounds by falling IC50 [3], results first:

IC50 [3] | IC50 [4] | inhibition [5] | inhibition [6] | SMILES | Activity [1] | Activity [2]
116 nM | 103000 nM | – | – | O=C(O)CN1CN(Cc2cccc([N+](=O)[O-])c2)S(=O)(=O)c2cc(Br)ccc21 | – | –
111 nM | – | – | – | O=C(O)CN1CN(Cc2cc(F)c(F)cc2F)S(=O)(=O)c2ccccc21 | – | –
108 nM | 61900 nM | – | – | O=C(O)CN1CN(Cc2cccc([N+](=O)[O-])c2)S(=O)(=O)c2cc(F)ccc21 | 19.8 mmol/L | 43.6%
94 nM | 82500 nM | – | – | O=C(O)CN1CN(Cc2cccc([N+](=O)[O-])c2)S(=O)(=O)c2cc(Cl)ccc21 | 19.7 mmol/L | 45%
90 nM | 122000 nM | – | – | O=C(O)CN1CN(Cc2ccc(Br)cc2F)S(=O)(=O)c2cc(F)ccc21 | 17.9 mmol/L | 47.3%
71 nM | 69400 nM | – | – | O=C(O)CN1CN(Cc2ccc(Br)cc2F)S(=O)(=O)c2cc(Br)ccc21 | 18.4 mmol/L | 42.4%
66 nM | 80900 nM | – | – | O=C(O)CN1CN(Cc2cc(F)c(F)cc2F)S(=O)(=O)c2cc(F)ccc21 | 18.4 mmol/L | 68.2%
52 nM | 54100 nM | – | – | O=C(O)CN1CN(Cc2cc(F)c(F)cc2F)S(=O)(=O)c2cc(Br)ccc21 | 20.1 mmol/L | 51.2%
41 nM | 58900 nM | – | – | O=C(O)CN1CN(Cc2ccc(Br)cc2F)S(=O)(=O)c2cc(Cl)ccc21 | 18.2 mmol/L | 60.7%
32 nM | 50600 nM | – | – | O=C(O)CN1CN(Cc2cc(F)c(F)cc2F)S(=O)(=O)c2cc(Cl)ccc21 | 17.9 mmol/L | 61.5%
29 nM | – | – | – | NC(=O)[C@@H]1C[C@]2(NC(=O)NC2=O)c2cc(F)ccc2O1 [FIDARESTAT] | 18.5 mmol/L | 100%
